# Hits are enriched below; roughly 1.5% of the tested compounds scored in any of these assays.
# SIAE primary – inhibitors of human sialic acid acetylesterase SIAE. Q9HAT2. inhibition, % at 9.66 µM. actives 0.69% (n = 370,000). SIAE FP-Rh probe binding, fluorescence polarization;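 active = inhibition above a cutoff: mean of compounds within the control limits plus 3 SD of those, cut at about 17% in these data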
# Target sequence (Q9HAT2 whole entry, looked up): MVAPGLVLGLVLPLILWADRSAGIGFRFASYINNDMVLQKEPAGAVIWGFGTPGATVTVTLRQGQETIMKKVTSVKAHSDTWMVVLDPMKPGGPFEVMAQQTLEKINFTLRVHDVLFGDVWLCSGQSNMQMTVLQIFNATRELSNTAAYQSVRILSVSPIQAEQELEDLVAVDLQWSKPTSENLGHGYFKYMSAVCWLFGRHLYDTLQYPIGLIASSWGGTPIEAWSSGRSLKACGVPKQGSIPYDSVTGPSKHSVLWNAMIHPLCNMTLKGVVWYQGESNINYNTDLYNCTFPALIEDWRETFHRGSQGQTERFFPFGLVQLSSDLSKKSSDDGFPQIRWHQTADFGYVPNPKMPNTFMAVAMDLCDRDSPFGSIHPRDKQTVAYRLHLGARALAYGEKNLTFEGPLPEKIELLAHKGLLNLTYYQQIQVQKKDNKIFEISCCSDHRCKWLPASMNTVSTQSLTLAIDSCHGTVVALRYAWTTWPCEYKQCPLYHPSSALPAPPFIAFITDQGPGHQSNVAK
# TCR CD3 inh – human TCR-CD3 binding inhibition. AID 651800. TAMRA-labeled TCR probe fluorescence, biochemical. actives 0.37% (n = 360,000). inhibition, % at 9.4 µM;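 note: recombinant mutant TCR 2C K166C tagged with TAMRA read by polarization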
# mABHD4 FP – ABHD4 (mouse) inhibition, primary FP screen | inhibition, % at 8.92 µM | purified mABHD4, FP-Rh probe fluorescence polarization | actives 0.54% (n = 370,000);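 active = inhibition exceeding the mean over every tested compound plus 3 SD, cut at about 30% in these data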
#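 assay system = mABHD4 protein | compound dosing = single nominal dose of 8.92 µM, 0.89% DMSO final | read-out basis = percent inhibition of probe binding, normalized to plate controls | schedule = Enzyme–compound pre-incubation 45 min, then probe 60 min, both 25 °C | detection = fluorescence polarization, excitation 525 nm, emission 598 nm, BODIPY TMR filters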
# DAGLB inhibitor – blocks human DAGLB lipase activity; inhibition, % at 5.17 µM; actives 0.059% (n = 340,000); AID 504411; HEK293T DAGLB membrane lysate, EnzChek fluorogenic substrate; Q8NCG7; in the data active = inhibition above about 34%
# HTRA1 inh – blocks human HTRA1 serine peptidase; Q92743; recombinant HTRA1, FP-rhodamine activity-based probe, fluorescence polarization; inhibition, % at 5.96 µM; actives 0.5% (n = 340,000); AID 504803; in the data active = inhibition above about 36%
# BSA TAMRA ctr – counter-screen for TCR-CD3 interaction inhibitors: BSA probe; AID 652035; TAMRA-labeled BSA probe fluorescence counterscreen; inhibition, % at 9.4 µM; shares compounds with TCR CD3 inh; actives 10% (n = 1,200); in the data active = inhibition above about 23%
# TCR-CD3 conf – confirmation of human TCR-CD3 interaction inhibitors; shares compounds with TCR CD3 inh; TAMRA-labeled TCR probe fluorescence binding assay; inhibition, % at 9.4 µM; actives 48% (n = 1,200)
# Numbers stand for hits; - = inactive; . = no result shown; + = active, no number. Cut-off read from the data, not from the text of the source, unless noted: active = inhibition above about 19%; inactive = the rest.
SMILES,SIAE primary,TCR CD3 inh,mABHD4 FP,DAGLB inhibitor,HTRA1 inh,BSA TAMRA ctr,TCR-CD3 conf
C=CCn1c(SCC(=O)NCc2ccco2)nnc1C1CCCCC1,-,20.2,-,-,-,-,-
C[C@@H]1CCN(C2CC2)S(=O)(=O)c2c(cccc2N2CCC[C@@H]2CO)O1,-,.,-,.,.,.,.
COc1ccc(OCC(=O)N2CCC(n3nccc3NC(=O)C3CC3)CC2)cc1,-,20.5,-,-,-,-,-
Cc1cc(C)n(Cc2ccc(C(=O)N/N=C/c3ccc(-c4ccc([N+](=O)[O-])cc4)o3)o2)n1,-,19,-,-,-,-,28
CCN(C(=O)C(C)N1C(=O)/C(=C/c2ccco2)SC1=S)C1CCS(=O)(=O)C1 (configuration not stated),-,-,-,-,-,.,.
NC(=O)c1ccc(NC(=O)CSc2nnc(-c3ccccc3)n2-c2ccccc2)cc1,-,.,-,.,.,.,.
C=CCn1c(=NC(=O)c2ccc(S(=O)(=O)N3CCc4ccccc4C3)cc2)sc2cc(S(N)(=O)=O)ccc21,-,30.8,-,-,-,-,31.1
Cc1c(NC(=S)N/N=C/c2ccc([N+](=O)[O-])cc2O)c(=O)n(-c2ccccc2)n1C,-,24,-,-,-,-,-
Cc1ccc(OCC(=O)c2c(N)n(C)c(=O)n(C)c2=O)c([N+](=O)[O-])n1,-,36,-,-,-,-,26
COc1ccc(NC(=O)N(C)[C@H]2C[C@H]3c4[nH]c5c(-c6ccccc6)cccc5c4CCN3C(=O)[C@H]2[C@H](C)O)cc1,-,-,-,.,.,.,.
COc1ccc(N)cc1CN1CCN(c2ncc(Cc3ccccc3)cn2)CC1,-,-,-,.,.,.,.
O=C(O)c1cc(O)c2c(c1)[C@@H]([C@H]1c3cc(C(=O)O)cc(O)c3C(=O)c3c(O[C@@H]4O[C@H](CO)[C@@H](O)[C@H](O)[C@H]4O)cccc31)c1cccc(OC3O[C@H](CO)[C@@H](O)[C@H](O)[C@H]3O)c1C2=O (some centres not stated),67.6,153.1,-,-,-,-,108.7
CC(=O)N1CCN(c2ccc(N3CCN(C(C)=O)[C@H](C)C3)c(C)c2)[C@H](C)C1,-,-,-,.,.,.,.
O=c1c2ccccc2c(C=Nc2ccccc2O)c(O)n1-c1nccs1,-,61,-,-,-,-,50
Cc1ccc(-c2ccccc2)n1-c1cccc(C(=O)O)c1,-,-,-,-,-,.,.
COC(=O)[C@]12C[C@H](CC(=O)N3CCSCC3)C(=O)N(Cc3ccc4c(c3)OCO4)C1=C[C@H](C(C)(C)C)O[C@@H]2C,-,-,-,.,.,.,.
C=CCN(c1ccccc1OC)S(=O)(=O)c1cccc(C(=O)OCC(=O)c2c[nH]c3ccccc23)c1,-,43.7,-,-,-,-,-
Cc1ccccc1NS(=O)(=O)c1ccc(C(=O)NCC2(N3CCOCC3)CCCCC2)cc1,-,27.3,-,-,-,-,-
CCCS(=O)(=O)N1CCCC(C(=O)NCCCN(Cc2ccccc2)C(C)C)C1 (configuration not stated),-,65,-,-,-,-,-
NC(=O)c1c(N)[nH]c(C(=O)c2ccccc2)c1-c1ccc(Cl)cc1Cl,-,-,-,.,.,.,.
O=C(NCc1ccccc1F)C1CC(=O)N(Cc2ccco2)C1 (configuration not stated),-,42,-,-,-,-,-
Cc1cc2c(nc1C)CCCN2S(=O)(=O)c1ccc(C#N)cc1,-,-,-,.,.,.,.
COCCNc1nc2c(-c3cccc(C(F)(F)F)c3)nnn2c2ccccc12,-,-,-,-,-,.,.
Cc1cc2c(nc1C)CCCN2Cc1ccccn1,-,39,-,.,.,39,34
C#CCn1c(=NC(=O)c2ccc(S(=O)(=O)N3CCc4ccccc4C3)cc2)sc2cc(S(N)(=O)=O)ccc21,.,.,.,-,-,.,.
SMILES,SIAE primary,TCR CD3 inh,mABHD4 FP,DAGLB inhibitor,HTRA1 inh,BSA TAMRA ctr,TCR-CD3 conf
O=C(N/N=C/c1cc([N+](=O)[O-])ccc1O)c1ccc(COc2ccc3c(c2)CCC3)o1,-,45.1,-,-,-,-,-
Cc1ccc(S(=O)(=O)/N=C2/C=C(Sc3ncn[nH]3)C(=O)c3ccccc32)cc1,.,.,.,-,-,.,.
Cc1ccc(C(=O)Nc2nnc(CC(=O)N/N=C/c3ccncc3)s2)cc1,-,-,-,-,-,.,.
C#CCN(Cc1cccc(F)c1)C(=O)c1nnc2c3ccccc3n(S(=O)(=O)c3ccc(C)cc3)c2n1,-,-,-,.,.,.,.
COc1ccccc1OCC(=O)N/N=C/c1c(O)ccc2ccccc12,-,20,-,-,-,-,-
CCCc1cc(=O)n2[nH]c(C)c(-c3ccccc3)c2n1,-,-,-,-,-,.,.
COc1cccc(N(C)C(=O)[C@@H](C2CC2)[C@@H](O)c2ccc3ccccc3c2)c1,-,.,-,.,.,.,.
CCC(COC)Oc1cc(NCc2ccccc2)c2ncn(C(C)C)c2c1 (configuration not stated),-,-,-,-,-,.,.
O=C(NC(=O)c1ccccc1F)OCc1ccc(Cl)cc1Cl,-,28,-,-,-,-,-
COC(=O)c1cc2c(c3c4cc(OC)ccc4n(C(=O)c4ccccc4)c13)C(=O)N(C1CCCCC1)C2,-,-,-,.,.,.,.
COc1ccc(-c2nc(-c3ccccc3)c(-c3cc([N+](=O)[O-])ccc3C)[nH]2)cc1O,-,-,-,-,-,.,.
CCn1c(SCC(=O)NN=Cc2ccc(C(=O)O)cc2)nc2ccccc21,-,.,-,.,.,.,.
CC1=C(C(=O)Nc2ccc(C(=O)N3CCN(c4cccc(Cl)c4)CC3)cc2)SCCO1,-,-,-,-,-,.,.
O=C(O)c1cccc(N/N=C/c2ccc(-c3ccccc3)cc2)c1,-,-,-,-,-,.,.
COc1ccccc1NC(=O)NNC(=O)c1cc2ccccc2cc1O,-,19.3,-,-,-,-,22.8
C=CCN1[C@H](C#N)[C@@H](c2ccc(Br)cc2)[C@H]1CO,-,.,-,.,.,.,.
CCCCCn1c(=O)c(C(=O)c2ccccc2)nc2ccccc21,-,-,-,-,-,.,.
CCCCC(=O)N/N=C/c1ccc(-c2ccc([N+](=O)[O-])cc2)o1,-,-,-,-,-,.,.
O=C(NC1CCCC1)[C@@H]1CCCN1C(=O)[C@@H](NS(=O)(=O)c1ccc(F)cc1F)C1CCCCC1,-,-,-,.,.,.,.
O=C(N/N=C/c1c(Cl)nc2ccccn2c1=O)c1cccnc1,-,29,-,-,-,-,-
Cc1oc(-c2cccc(Cl)c2)nc1CS(=O)(=O)CC(=O)NCCN1CCCC1,-,21.2,-,-,-,-,-
O=[N+]([O-])c1cc(C(F)(F)F)ccc1NC1CCN(Cc2ccccc2)CC1,-,39,-,.,.,-,-
O=c1ccc2cc3c([nH]c4ccc(Br)cc43)oc-2c1O,63.6,37.9,60.2,42.6,61.7,-,-
